Data on 14 compounds can be found in ChEMBL document CHEMBL4622841, “Structural modifications of indolinones bearing a pyrrole moiety and discovery of a multi-kinase inhibitor with potent antitumor activity” (Bioorg Med Chem, 2020).

The target in data set [1] is Platelet-derived growth factor receptor beta (Homo sapiens, UniProt P09619). As to the kind of experiment: Inhibition of N-terminal GST-fused human PDGFRbeta cytoplasmic domain (557 to 1106 (end) residues) expressed in baculovirus expression system using FAM-labeled peptide and ATP as substrate preincubated for 10 mins followed by substrate addition measured after 1 hr by mobility shift assay.

Data set [2] concerns the target Vascular endothelial growth factor receptor 2 (Homo sapiens, UniProt P35968). The data set is described as follows: Inhibition of N-terminal GST fused human VEGFR2 cytoplasmic domain (790 to 1356 (end) residues) expressed in baculovirus expression system using FAM-labeled peptide and ATP as substrate preincubated for 10 mins followed by substrate addition measured after 1 hr by mobility shift assay.

Data set [3] is described as follows: Inhibition of N-terminal GST-tagged human recombinant PDGFRalpha D842I mutant expressed in baculovirus-infected Sf9 cells using FAM-labeled peptide and ATP as substrate preincubated for 10 mins followed by substrate addition measured after 1 hr by mobility shift assay.
The nature of data set [4]: Inhibition of GST-tagged human recombinant VEGFR3 cytoplasmic domain (800 to 1297 residues) Q890H/V1128L/H1146R mutant expressed in baculovirus expression system using FAM-labeled peptide and ATP as substrate preincubated for 10 mins followed by substrate addition measured after 1 hr by mobility shift assay.
The next data set relates to HT-29. The data set is described as follows: Antitumor activity against human HT-29 cells xenografted in nu/nu mouse assessed as tumour growth inhibition at 100 mg/kg, po qd for 18 days and measured twice per week by vernier caliper method. The data set is classed as functional. The following applies: HT-29, po, 432 h, read-out: TGI.
Data set [5] can be described thus: Half life in human liver microsomes. The data set is classed as ADME, Microsome. A general note: Microsomes from liver hold many membrane-bound enzymes, among them those of drug oxidation.
Data set [6] is described as follows: Toxicity in nu/nu mouse xenografted with human HT-29 cells assessed as effect on body weight at 100 mg/kg, po qd for 18 days. The following applies: in vivo, 432 h. The data set is classed as organism-based. In a few lines: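 Female nu/nu mice, 4–6 weeks old, implanted subcutaneously in the right flank with HT-29 cells (2×10⁶/mL). Once tumours reached 200 mm³, mice randomised to groups (n = 6) and dosed orally once daily at 100 mg/kg for 18 days. Body weight monitored during treatment. Results given as mean ± SD.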

Data set [7] deals with Tyrosine-protein kinase Lyn (Homo sapiens, UniProt P07948). The data set is described as follows: Inhibition of LYN (unknown origin) using FAM-labeled peptide and ATP as substrate preincubated for 10 mins followed by substrate addition measured after 1 hr by mobility shift assay.
For data set [8], the target named is Cyclin-dependent kinase 2 (Homo sapiens, UniProt P24941). As to the kind of experiment: Inhibition of CDK2 (unknown origin) using FAM-labeled peptide and ATP as substrate preincubated for 10 mins followed by substrate addition measured after 1 hr by mobility shift assay.
Data set [9] is described as follows: Intrinsic clearance in human liver microsomes. The data set is classed as ADME, Microsome. As to conditions: read-out: CLH.

By IC50 is commonly meant the concentration that inhibits the measured activity by half. A word on the half-life: it is the time needed for the level to fall by half in the phase considered.

SMILES strings stand for the structures. Some results are limits rather than exact numbers.

Chain of Platelet-derived growth factor receptor beta (P09619 whole entry, the tested form may be a part): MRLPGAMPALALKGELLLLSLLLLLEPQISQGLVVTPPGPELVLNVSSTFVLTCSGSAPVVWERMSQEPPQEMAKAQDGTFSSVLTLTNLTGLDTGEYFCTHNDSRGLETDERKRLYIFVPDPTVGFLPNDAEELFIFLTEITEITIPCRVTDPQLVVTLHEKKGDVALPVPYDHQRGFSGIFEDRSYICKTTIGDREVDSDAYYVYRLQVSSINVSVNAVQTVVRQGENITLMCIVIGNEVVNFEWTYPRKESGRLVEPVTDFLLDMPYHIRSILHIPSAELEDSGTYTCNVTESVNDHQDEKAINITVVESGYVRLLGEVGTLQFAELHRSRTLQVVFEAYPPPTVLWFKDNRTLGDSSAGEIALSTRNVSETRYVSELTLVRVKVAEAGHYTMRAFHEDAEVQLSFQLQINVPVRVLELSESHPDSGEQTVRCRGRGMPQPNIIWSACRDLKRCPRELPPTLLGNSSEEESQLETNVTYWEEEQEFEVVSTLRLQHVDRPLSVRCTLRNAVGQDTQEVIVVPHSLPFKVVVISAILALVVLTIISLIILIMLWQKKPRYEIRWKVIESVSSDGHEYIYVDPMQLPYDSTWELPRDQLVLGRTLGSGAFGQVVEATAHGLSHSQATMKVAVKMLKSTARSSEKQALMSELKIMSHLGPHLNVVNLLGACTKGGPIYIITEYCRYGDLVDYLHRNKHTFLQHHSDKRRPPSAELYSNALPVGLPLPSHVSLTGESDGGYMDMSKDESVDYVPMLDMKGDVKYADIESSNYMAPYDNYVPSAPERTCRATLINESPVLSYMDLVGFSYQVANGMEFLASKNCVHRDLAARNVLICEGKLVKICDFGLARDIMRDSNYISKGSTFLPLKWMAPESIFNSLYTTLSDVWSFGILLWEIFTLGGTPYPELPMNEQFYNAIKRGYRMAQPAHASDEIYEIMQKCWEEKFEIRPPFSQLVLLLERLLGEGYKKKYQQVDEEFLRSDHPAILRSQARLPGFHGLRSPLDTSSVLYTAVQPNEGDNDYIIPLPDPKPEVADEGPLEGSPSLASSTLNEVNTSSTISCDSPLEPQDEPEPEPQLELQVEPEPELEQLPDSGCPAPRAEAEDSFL
Chain of Vascular endothelial growth factor receptor 2 (P35968 whole entry, the tested form may be a part): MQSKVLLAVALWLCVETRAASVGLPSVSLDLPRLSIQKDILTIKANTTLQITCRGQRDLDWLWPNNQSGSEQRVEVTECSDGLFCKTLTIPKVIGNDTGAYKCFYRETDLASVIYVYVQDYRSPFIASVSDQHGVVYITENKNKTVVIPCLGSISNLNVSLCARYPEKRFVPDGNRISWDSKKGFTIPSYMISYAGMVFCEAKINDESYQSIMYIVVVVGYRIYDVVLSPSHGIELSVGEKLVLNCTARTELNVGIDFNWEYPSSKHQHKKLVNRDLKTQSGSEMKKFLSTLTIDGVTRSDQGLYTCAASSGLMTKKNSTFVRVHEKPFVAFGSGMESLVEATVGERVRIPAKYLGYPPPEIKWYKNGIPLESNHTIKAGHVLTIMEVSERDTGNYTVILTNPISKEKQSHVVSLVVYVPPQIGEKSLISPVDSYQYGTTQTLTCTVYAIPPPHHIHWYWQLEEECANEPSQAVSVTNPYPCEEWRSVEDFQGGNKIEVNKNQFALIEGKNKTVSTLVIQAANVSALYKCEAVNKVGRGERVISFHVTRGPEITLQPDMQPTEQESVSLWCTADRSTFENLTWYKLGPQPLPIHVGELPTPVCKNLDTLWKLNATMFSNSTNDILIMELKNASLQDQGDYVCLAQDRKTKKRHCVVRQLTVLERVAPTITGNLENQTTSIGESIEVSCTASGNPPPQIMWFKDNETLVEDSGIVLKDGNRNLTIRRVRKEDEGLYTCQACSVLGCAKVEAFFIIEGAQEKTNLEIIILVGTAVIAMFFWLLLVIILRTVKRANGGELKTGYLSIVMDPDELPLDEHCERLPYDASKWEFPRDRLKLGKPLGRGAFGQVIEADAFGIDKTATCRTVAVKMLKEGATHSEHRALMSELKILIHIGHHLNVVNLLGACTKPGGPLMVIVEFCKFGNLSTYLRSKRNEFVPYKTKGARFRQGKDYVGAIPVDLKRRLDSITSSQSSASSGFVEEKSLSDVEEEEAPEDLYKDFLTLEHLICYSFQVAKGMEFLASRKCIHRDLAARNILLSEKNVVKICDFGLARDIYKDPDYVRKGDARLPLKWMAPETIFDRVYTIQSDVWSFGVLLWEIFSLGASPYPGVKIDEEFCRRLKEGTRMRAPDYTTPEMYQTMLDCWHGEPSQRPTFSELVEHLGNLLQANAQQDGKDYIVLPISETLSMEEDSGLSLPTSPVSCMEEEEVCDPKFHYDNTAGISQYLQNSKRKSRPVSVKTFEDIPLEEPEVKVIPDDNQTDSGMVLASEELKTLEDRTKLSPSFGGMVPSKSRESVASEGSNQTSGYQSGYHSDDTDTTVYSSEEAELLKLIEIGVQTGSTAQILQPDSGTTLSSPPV
Chain of Tyrosine-protein kinase Lyn (P07948 whole entry): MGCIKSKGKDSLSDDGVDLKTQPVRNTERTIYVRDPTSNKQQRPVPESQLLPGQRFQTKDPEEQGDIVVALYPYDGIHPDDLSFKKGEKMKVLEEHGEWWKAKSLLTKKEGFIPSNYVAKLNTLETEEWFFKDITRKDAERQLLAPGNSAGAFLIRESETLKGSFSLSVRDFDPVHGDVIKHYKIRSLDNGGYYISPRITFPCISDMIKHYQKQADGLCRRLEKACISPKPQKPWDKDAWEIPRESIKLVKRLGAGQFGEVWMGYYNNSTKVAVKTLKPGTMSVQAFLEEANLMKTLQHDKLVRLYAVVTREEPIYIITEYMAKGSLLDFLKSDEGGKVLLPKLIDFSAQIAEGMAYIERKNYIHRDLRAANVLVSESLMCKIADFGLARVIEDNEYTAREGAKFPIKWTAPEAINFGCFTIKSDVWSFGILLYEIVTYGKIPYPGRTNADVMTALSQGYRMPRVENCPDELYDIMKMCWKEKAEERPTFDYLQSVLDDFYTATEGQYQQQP

For `COC(=O)c1ccc2c(c1)NC(=O)/C2=C(\Nc1ccc(-n2cccc2CN(C)C)nc1)c1ccccc1`, in [1], the IC50 turned out to be 26 nM.

For `COC(=O)c1ccc2c(c1)NC(=O)/C2=C(\Nc1ccc(-n2cccc2CN2CCN(C)CC2)c(C)c1)c1ccccc1`, the IC50 in [1] came to 206 nM. The same measure, in the same setting: the result for `COC(=O)c1ccc2c(c1)NC(=O)/C2=C(\Nc1ccc(-n2c(C)ccc2CN(C)C)nc1)c1ccccc1` reads 32 nM. In the case of `COC(=O)c1ccc2c(c1)NC(=O)/C2=C(\Nc1ccc(-n2c(C)ccc2CN(C)C)cc1)c1ccccc1`, the IC50 in data set [1] amounted to 45.3 nM.

For the compound `COC(=O)c1ccc2c(c1)NC(=O)/C2=C(\Nc1ccc(-n2cccc2CN(C)C)c(C)c1)c1ccccc1`, the IC50 in data set [1] was 31 nM. On to `COC(=O)c1ccc2c(c1)NC(=O)/C2=C(\Nc1ccc(-n2cccc2CN2CCN(C)CC2)cc1)c1ccccc1`, for which the IC50 in [1] came to 55 nM.

As for `COC(=O)c1ccc2c(c1)NC(=O)/C2=C(\Nc1cnc(-n2cccc2CN(C)C)c(C)c1)c1ccccc1`, the figures for the IC50 in data set [1] and in data set [2] were 71 nM and more than 1000 nM, respectively. In the case of `COC(=O)c1ccc2c(c1)NC(=O)/C2=C(\Nc1ccc(N(C)C(=O)CN2CCN(C)CC2)cc1)c1ccccc1` [NINTEDANIB], the IC50 was 1.9 nM in data set [3], 3 nM in data set [4], 55 nM in [7] and more than 1000 nM in data set [8]. The inhibition in vivo at 100 mg/kg in the data set on HT-29 was 44.3%. Besides, in [5], the half-life turned out to be 27.4 min. Moreover, the Activity entry in [6] was “Non-Toxic”. Also, the CLint scaled in data set [9] is 63.5 mL/min/kg. Take `COC(=O)c1ccc2c(c1)NC(=O)/C2=C(\Nc1ccc(-n2c(C)ccc2CN2CCOCC2)cc1)c1ccccc1`: in data set [1], the IC50 came out at 37 nM.

Consider `COC(=O)c1ccc2c(c1)NC(=O)/C2=C(\Nc1ccc(-n2cccc2CN2CCN(C)CC2)nc1)c1ccccc1`, for which, in data set [1], the IC50 was determined as 114 nM.

Take `COC(=O)c1ccc2c(c1)NC(=O)/C2=C(\Nc1cnc(-n2cccc2CN2CCN(C)CC2)c(C)c1)c1ccccc1`: the values for the IC50 in data set [1] and in data set [2] were more than 300 nM and more than 1000 nM, respectively. Take `CCN(CC)Cc1ccc(C)n1-c1ccc(N/C(=C2\C(=O)Nc3cc(C(=O)OC)ccc32)c2ccccc2)cc1`: the IC50 in data set [1] was 23.8 nM.

Consider `COC(=O)c1ccc2c(c1)NC(=O)/C2=C(\Nc1ccc(-n2cccc2CN(C)C)cc1)c1ccccc1`, for which, in data set [1], the IC50 was 11 nM. On the same count and under the same terms, the result for `COC(=O)c1ccc2c(c1)NC(=O)/C2=C(\Nc1ccc(-n2c(C)ccc2CN2CCN(C)CC2)nc1)c1ccccc1` reads 123 nM.
